Drawing on PubChem BioAssay AID624038 (The Scripps Research Institute Molecular Screening Center, 2012), this text covers activation for 80 compounds.

Where “and” joins values, the source holds several entries; their conditions need not be identical. Equal values may be shown once. Screen size: about 360,000 compounds; about 1,100 (0.31%) were called active.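 Rule for the calls: active = activation above the run cutoff, the mean activation of all test compounds plus 3 SD (cut at about 18% in these data); inactive = the rest.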 Many of the other results were omitted from the sample, so actives are more common in it than they were. Some compounds were tested as several samples or in several runs, with calls that do not always agree.

Chain of Muscarinic acetylcholine receptor M5 (Homo sapiens) (P08912 whole entry, looked up): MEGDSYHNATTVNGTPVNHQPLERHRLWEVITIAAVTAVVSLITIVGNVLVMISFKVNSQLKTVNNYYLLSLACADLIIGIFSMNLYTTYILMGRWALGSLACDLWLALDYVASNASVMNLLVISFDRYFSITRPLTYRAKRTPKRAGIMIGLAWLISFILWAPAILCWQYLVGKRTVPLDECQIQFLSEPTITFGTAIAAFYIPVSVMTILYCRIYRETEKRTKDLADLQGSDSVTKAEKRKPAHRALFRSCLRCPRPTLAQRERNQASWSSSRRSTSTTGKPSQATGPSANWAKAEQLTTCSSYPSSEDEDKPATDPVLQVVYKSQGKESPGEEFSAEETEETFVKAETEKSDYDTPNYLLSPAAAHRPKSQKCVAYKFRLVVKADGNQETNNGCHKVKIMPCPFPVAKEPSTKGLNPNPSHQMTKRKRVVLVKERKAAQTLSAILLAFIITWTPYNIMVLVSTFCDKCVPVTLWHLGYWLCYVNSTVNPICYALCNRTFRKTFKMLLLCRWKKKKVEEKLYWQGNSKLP

The assay concerns the target Muscarinic acetylcholine receptor M5 (Homo sapiens) (UniProt P08912). In words: CHRM5 PAMs potentiating acetylcholine calcium signal – CHO-K1 cells, Fluo-8 calcium fluorescence, primary screen (AID 624038). Conditions: CHO-K1 hM5, Fluo-8 calcium, ACh EC20 PAM; at 3 µM; stronger effect = higher value; 0% = ACh EC20, 100% = ACh EC100. The method in brief:
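Assay system: CHO-K1 hM5 cells. Also added: acetylcholine at EC20 concentration, added after compound. Dosing: 3 µM, single dose. Times: compound preincubation 140 s before EC20 acetylcholine addition. Signal: Fluo-8 calcium fluorescence. Measure: % activation relative to EC20 and EC100 ACh responses. Repeats: singlicate, one well per test compound.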
Take `COc1ccc(-c2c(C#Cc3ccccc3)c3ccccc3n2C)cc1`: the activation was 0.62% (inactive).

With `O=C(NCc1ccccc1)C1c2ccccc2OCC(=O)N1C1CC1` (stereo not given), the activation is 6.75% (inactive).

For `Nc1c(-c2ccc(F)cc2)cnn1C1CCS(=O)(=O)C1` (stereo not given), the activation was 0.13% (inactive).

On to `CCC1=[N+]([O-])C(C)(/C(C)=N\O)N(O)C1(C)C` (stereo not given), for which the activation is 3.88% (inactive).

As for `Cc1ccc(C2SCC(=O)N2c2ccccc2)cc1` (stereo not given), the activation was 13.5% (inactive).

On to `CCOC(=O)c1c(C)[nH]c(C(=O)NCCN2CCOCC2)c1C`, for which the activation is -4.21% (inactive).

Take `CC(C)CN1CCNC(=O)C1CC(=O)N(C)CC1CCOCC1` (stereo not given): the activation was 1.55% (inactive).

Turning to `Cc1nn(C)c(C(=O)NNC(=S)NC2CCCCC2)c1Cl`, the activation is -3.58% (inactive).

`Cc1c(-c2cccc(Cl)c2)nc2ccccc2c1C(=O)OCC(=O)N(C)C1CCS(=O)(=O)C1` (stereo not given): the activation was 20.2% (active).

`CCOC(=O)CNC(=O)/C=C/c1c(Cl)cccc1Cl`: the activation was 20.4% (active).

As to `COc1ccc(CN(C(=O)c2cccs2)c2nccs2)cc1OC`, the activation was -13.5% (inactive).

As for `Cc1cc(C)nc(-n2nc(C)cc2NC(=O)c2ccc(F)cc2F)n1`, the activation is 3.36% (inactive).

For `COc1ccccc1N(C)C(=O)c1cc(S(=O)(=O)N2CCc3ccccc32)cn1C`, the activation was -2.97% (inactive).

Take `Cc1cc(C)c2nc(N(CCN(C)C)C(=O)/C=C/c3cccs3)sc2c1`: the activation is 18.8% (active).

For the compound `CN(C)Cc1c(C#N)c2ccccc2n1C`, the activation was 18.2% (active).

Take `CCCC(C)NC(=O)C1CCN(C(=O)C2CC(=O)N(c3ccc(C)cc3)C2)CC1` (stereo not given): the activation is 1.21% (inactive).

`CC(=O)c1cnn(-c2cc(Oc3ccc(F)cc3)ncn2)c1C`: the activation is 0.64% (inactive).

As to `Cc1ccccc1C(=O)Nc1ccccc1Sc1ccccc1`, the activation was -14.3% (inactive).

As to `Cc1c(C(=O)NCC2CC2)sc(=O)n1Cc1cccc(F)c1`, the activation is 2.84% (inactive).

Regarding `CCCc1nc(N2CCN(C)CC2)c2sc(=S)n(-c3ccccc3)c2n1`, the activation is -2.27% (inactive).

Regarding `CCN(CC(=O)Nc1c(F)cccc1F)C(=O)c1ccc(Sc2nncn2C)c([N+](=O)[O-])c1`, the activation is 0.28% (inactive).

Take `O=C(Nc1cccc(C(=O)O)c1)/C(=C\c1ccccc1)NC(=O)c1ccc(Br)o1`: the activation is -2.27% (inactive).

Turning to `CCCc1nc(-c2cc3cc(C)ccc3[nH]c2=O)no1`, the activation is 25% (active).

Regarding `CCCCc1ccc(NC(=O)NCc2cccnc2)cc1`, the activation is 2.66% (inactive).

On to `O=C(c1ccc(Br)o1)N1CCN(CCOc2ccccc2)CC1`, for which the activation was 4.96% (inactive).

As to `C=CCn1c(=S)[nH]c2scc(-c3ccco3)c2c1=O`, the activation was -1.04% (inactive).

As to `CN(Cc1ccccc1)C(=O)[C@@H]1CCCN1C(=O)[C@@H]1CCCN1C(=O)c1c(F)cccc1F`, the activation is -3.49% (inactive).

As to `COC(=O)c1cccc([N+](=O)[O-])c1CS(=O)(=O)c1ccc(C)cc1`, the activation was -5.08% (inactive).

Regarding `CCc1nnc(NS(=O)(=O)c2ccc(NC(=S)NC(=O)/C=C/c3cccs3)cc2)s1`, the activation was 2.07% (inactive).

As for `CN(CC(=O)Nc1c(Cl)cccc1Cl)C(=O)CNC(=O)C1CCCCC1`, the activation is 7.43% (inactive).

Take `CCc1nn(CCCC(=O)NCc2ccc(C)cc2)c(=O)c2cc3occc3n12`: the activation is 2.21% (inactive).

As for `Cc1cccn2c(=O)c3cc(C#N)c(=O)n(CCCN4CCOCC4)c3nc12`, the activation is -0.36% (inactive).

In the case of `O=C(CCn1c(=O)oc2ccccc21)Nc1ccon1`, the activation is 3.01% (inactive).

`CCOC(=O)c1ccc2c(c1)nc(SCC(=O)NC(C)C)n2CC`: the activation is 0.07% (inactive).

As to `COc1cc(Cn2c3ccc(NC(=O)CC(C)c4ccccc4)cc3c(=O)n2C)ccc1F` (stereo not given), the activation was -5.77% (inactive).

Turning to `O=C(COC(=O)c1ccco1)Nc1ccc(Cl)cn1`, the activation was 4.61% (inactive).

On to `Cc1ncn(C23CC4CC(CC(O)(C4)C2)C3)n1`, for which the activation was 19.2% (active).

On to `COc1ccccc1-n1c(SCC(=O)O)nc2sc3c(c2c1=O)CCC3`, for which the activation is 1.79% (inactive).

For the compound `CC(C)(C)NC(=O)CN(C(=O)c1csnn1)c1ccccc1-c1ccccc1`, the activation is -2.48% (inactive).

Turning to `Cc1cccc(OCC(=O)OCC(=O)Nc2ccc(Cl)cn2)c1`, the activation is 5.11% (inactive).

Take `COc1cc(CNCc2ccc3c(c2)OCO3)c([N+](=O)[O-])cc1OC`: the activation was -5.12% (inactive).

As for `CCCCCCN1CCN(C2CN(Cc3cn(CCCCCC)nn3)S(=O)(=O)C2)CC1` (stereo not given), the activation was 0.04% (inactive).

For `Cc1nc2sc(C(c3ccco3)N3CCOCC3)c(O)n2n1` (stereo not given), the activation was 20.1% (active).

As for `COc1cc(C(=O)NC2CCN(C)CC2)ccc1Nc1ncc2c(n1)N(C1CCC(O)CC1)CCC(=O)N2C` (stereo not given), the activation was -2.26% (inactive).

On to `CCN(Cc1ccccc1)C(=O)Cc1ccc(OC)c(S(=O)(=O)N2CCOCC2)c1`, for which the activation was 0.97% (inactive).

With `O=C(/C=C/c1c(Cl)cccc1Cl)NCc1ccccc1`, the activation was 0.05% (inactive).

In the case of `Cc1ccccc1N(C(=O)CNC(=O)c1cccs1)C(C(=O)NC1CCCC1)c1ccncc1` (stereo not given), the activation was 5.18% (inactive).

For `Cc1ccc(C(c2sc3nc(C)nn3c2O)N2CCN(c3ccccc3)CC2)cc1` (stereo not given), the activation was 5.14% (inactive).

On to `CCN(Cc1nc2ccccc2c(=O)[nH]1)Cc1cc(=O)oc2cc(C)c(C)cc12`, for which the activation is -12.3% (inactive).

With `COCCNC(=O)C1CCN(C(=O)C2CC(=O)N(c3ccc(C)cc3)C2)CC1` (stereo not given), the activation was 19.9% (active).

Regarding `CC(C)C(=O)N1CCN(CCN=CC2=C(O)CC(c3ccco3)CC2=O)CC1` (stereo not given), the activation is 18.8% (active) and 2.37% (inactive).

Take `COc1ccc(C(C(=O)NC2CCCCC2)N(C(=O)c2snc(C(N)=O)c2N)c2ccccc2OC)cc1` (stereo not given): the activation was -2.86% (inactive).

As for `COc1ccc(C(C(=O)NCC2CCCO2)N(C(=O)Cn2nnc3ccccc32)c2ccc(NC(C)=O)cc2)cc1OC` (stereo not given), the activation was 5.16% (inactive).

On to `C=CCN1C(=O)C(O)(CC(=O)c2ccccn2)c2ccccc21` (stereo not given), for which the activation was 0.57% (inactive).

As to `CCCc1nc(N)nc2c1C(=O)CC(C)(C)C2`, the activation is 3.62% (inactive).

`COCCNc1nc(N)c([N+](=O)[O-])c(NCCO)n1`: the activation is -6.19% (inactive).

In the case of `COc1ccc(NC(=O)CNC(=O)Cn2ccc3ccccc3c2=O)c(OC)c1`, the activation is 0.07% (inactive).

On to `Cc1ccc(NC(=O)Cn2cnc3c(OCc4ccccc4)ncnc32)cc1C`, for which the activation was 1.1% (inactive).

Consider `CCc1ccc(NC(=O)C(=O)N/N=C(\C)CC(=O)NCCOC)cc1`, for which the activation is 3.15% (inactive).

Turning to `Cc1ccc(C(=O)NC(C)c2ccccc2)cc1Br` (stereo not given), the activation was -0.29% (inactive).

As for `O=C(NNS(=O)(=O)c1ccc(Cl)cc1)C1CCN(Cc2ccccc2)CC1`, the activation is -22.7% (inactive).

In the case of `Cc1ccc(OCC(=O)N2CCN(S(=O)(=O)c3ccc(Cl)s3)CC2)cc1C`, the activation is 6.01% (inactive).

For `CCN1CCN(C(=O)C2CCCN(S(=O)(=O)c3ccc(OC)c(OC)c3)C2)CC1` (stereo not given), the activation was -3.07% (inactive).

As for `C=CCN1C(=O)c2ccc(C(=O)N3CCC(C(=O)OCC)CC3)cc2C1=O`, the activation is 44.4% (active).

`CCCc1ccc(C(=O)[C@@H]2[C@@H](C(C)=O)N3c4ccc(F)cc4C=C[C@@H]3[C@@]23C(=O)Nc2ccccc23)cc1`: the activation is 25.3% (active).

As for `O=C(/C=C/c1c(F)cccc1Cl)Nc1nn[nH]n1`, the activation is -6.11% (inactive).

For `Cc1cc(C)n(-c2cc(Oc3ccccc3)ncn2)n1`, the activation is 34.2% (active).

With `Cc1cc(NS(=O)(=O)c2ccc(NC(=O)c3cccc(OC(F)F)c3)cc2)nc(C)n1`, the activation is 1.34% (inactive).

Regarding `CC(NC(=O)C(=O)N/N=C/c1ccc(Cl)cc1)c1ccccc1` (stereo not given), the activation is -5.3% (inactive).

Regarding `O=C(NC1=NCCS1)c1ccc(Cl)s1`, the activation is 2.85% (inactive).

Take `COc1ccc(OC)c(S(=O)(=O)NCCC(C)C)c1`: the activation is 3.29% (inactive).

Consider `CC(C)Oc1ccc(CN2CCC(n3nccc3NC(=O)c3cccnc3)CC2)cc1`, for which the activation was 0.11% (inactive).

As for `CCC1CCCCN1CCNC(=O)c1[nH]c(C)c(C(C)=O)c1C` (stereo not given), the activation was 20.7% (active).

For the compound `CCOC(=O)c1cnc2c(c(C)nn2CC)c1Cl`, the activation was 0.72% (inactive).

In the case of `CCOC(=O)c1c(NC(=O)c2cccs2)sc(C)c1C`, the activation is 27.8% (active).

For the compound `O=C(CSc1nc2ncccc2[nH]1)Nc1ccc2c(c1)OCCO2`, the activation is -2.19% (inactive).

Take `O=C(Nc1ccc(Cl)cn1)Nc1cccs1`: the activation is 29.7% (active).

Turning to `O=C(CCC(=O)n1ncc2ccccc21)NCc1ccccc1Cl`, the activation is -1.46% (inactive).

On to `COC(=O)c1ccc(NC(=O)C23CC4CC(C2)CC(n2cnc(Cl)n2)(C4)C3)cc1`, for which the activation is 3.27% (inactive).

Consider `COc1cccc(N(CC(=O)N2CCc3ccccc3C2)S(C)(=O)=O)c1`, for which the activation is -6.56% (inactive).
